Assay results reported in ChEMBL document CHEMBL4513216, “Probing the Open Global Health Chemical Diversity Library for Multistage-Active Starting Points for Next-Generation Antimalarials” (ACS Infect Dis, 2020).

Assay: Toxicity liver stage against HepG2, at 10uM
Assay type: cell-based
Set-up: test concentration 10 uM, cell line HepG2-A16-CD81EGFP
Conditions: human, HepG2-A16-CD81EGFP cells; read-out: INHIBITION
Outline: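 Uninfected HepG2-A16-CD81EGFP cells, 3 × 10^3 per well, 1536-well, plated on prespotted compound at 10 μM final, parasite-free screening media added to match infected plates; puromycin 10 μM positive, DMSO 0.5% negative; run in parallel with 48 h PbLuc assay at 37 °C, 5% CO2; viability by CellTiter-Glo luminescence, normalized to controls.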
Molecule `CC(C)N1CCC(N2CCN(C3CCCCC3)CC2CCO)CC1` (stereo unspecified) has a cytotoxicity at 10 µM of -9.63%.
For `CCN1CCN(C(=O)c2ccn(C)c(=O)c2)CC1`, the cytotoxicity at 10 µM was 8.66%.
Molecule `CS(=O)(=O)c1ccc(NCC2CCCO2)c(S(C)(=O)=O)c1` (stereo unspecified) has a cytotoxicity at 10 µM of 3.72%.
Molecule `CSc1ccc(CNC(=O)Cc2c(C)n[nH]c2C)cc1` has a cytotoxicity at 10 µM of 4.16%.
With `CCOc1nn(CC)cc1-c1nnc(SCc2cccnc2)n1C` the cytotoxicity at 10 µM was 5.97%.
Molecule `O=c1ccc(-c2cccs2)nn1CN1CCc2ccccc2C1` has a cytotoxicity at 10 µM of 14.3%.
Molecule `CC1CC(=O)c2cnc3nc(N4CCOCC4)[nH]c(=O)c3c2C1` (stereo unspecified) has a cytotoxicity at 10 µM of 5.31%.
With `CCc1cnc(N2CC3(CCN(C(=O)c4ccoc4)C3)C2)nc1` the cytotoxicity at 10 µM was -8.37%.
With `CCn1nccc1CNC(=O)C1CCC1` the cytotoxicity at 10 µM was -2.17%.
`COc1ccc(OC)c(Nc2nc3c(C)nn(C)c3c(=O)n2C)c1` showed a cytotoxicity at 10 µM of -2.73%.
For `Cn1nc(C(=O)NC2CC(C)(C)NC(C)(C)C2)cc1NC(=O)C1CC1`, the cytotoxicity at 10 µM was 0.754%.
`CCn1cc(NS(=O)(=O)c2ccc(F)cc2)c(C(=O)NCC(C)C)n1` gave a cytotoxicity at 10 µM of 6.6%.
Molecule `Cn1cnc(S(=O)(=O)N2CCCC2c2cnccn2)c1` (stereo unspecified) has a cytotoxicity at 10 µM of -28.4%.
With `CC(=O)N[C@@H]1CN(C(=O)c2cnc3ccccc3c2)C[C@H]1O` the cytotoxicity at 10 µM was -12.1%.
Molecule `Cc1c(C(=O)N2CC(Cc3nccc4ccn(C)c34)C2)cnn1C` has a cytotoxicity at 10 µM of -26.3%.
For `Cc1noc(C)c1-c1cncc(CC2CCN(C(=O)c3cc[nH]n3)C2)n1` (stereo unspecified), the cytotoxicity at 10 µM was -17.4%.
In the case of `O=C(C1CCCC1)N1CCC(c2ccnc(Nc3cnccn3)n2)C1` (stereo unspecified), the cytotoxicity at 10 µM is reported as -24.6%.
For `Cc1noc(C)c1-c1cc(CC2CCN(C(=O)c3cc[nH]n3)C2)ncn1` (stereo unspecified), the cytotoxicity at 10 µM was -13.4%.
In the case of `Cn1ccc(C(=O)N2CCOC(c3ccc(C(N)=O)cn3)C2)n1` (stereo unspecified), the cytotoxicity at 10 µM is reported as -20%.
For `Cn1nc(C2CN(C(=O)c3ccncc3)C2)c2nccnc21`, the cytotoxicity at 10 µM was -8.8%.
Molecule `Cc1cc(-c2cnn(CCNC(=O)c3snnc3C)c2C2CC2)on1` has a cytotoxicity at 10 µM of -7.16%.
In the case of `CC1CCCCN1C(=O)c1cn(-c2ccc(C(F)(F)F)cn2)nn1` (stereo unspecified), the cytotoxicity at 10 µM is reported as -56.5%.
Molecule `CN(CCCc1ccccc1)C(=O)CCc1nc(-c2nnc[nH]2)no1` has a cytotoxicity at 10 µM of -44.8%.
For `Cc1cccc(-c2ccc(C(=O)N3CCN(C4CC4)CC3)c(=O)[nH]2)c1`, the cytotoxicity at 10 µM was 13.2%.
`CC(C(N)=O)N1CCN(c2ncc(Br)cn2)CC1` (stereo unspecified) gave a cytotoxicity at 10 µM of 3.23%.
`CC(C)(C)OC(=O)N[C@H]1CCN(c2cncc(Br)c2)C1` gave a cytotoxicity at 10 µM of -52.8%.
`CC(C)c1noc(C(C)N2CCC(c3nc4ccccc4o3)CC2)n1` (stereo unspecified) showed a cytotoxicity at 10 µM of 8.05%.
`CC(NC(=O)CCCN(C)C)c1cn(-c2ccccc2)nn1` (stereo unspecified) gave a cytotoxicity at 10 µM of -22.7%.
Molecule `CNC(=O)c1cccnc1NCc1ccc(Cn2cccn2)cc1` has a cytotoxicity at 10 µM of 17.9%.
`Cc1ccsc1C(Cc1ccccc1)NC(=O)CNC(=O)C1CC1` (stereo unspecified) gave a cytotoxicity at 10 µM of 11.6%.
`COCCS(=O)(=O)Cc1csc(NC(C)=O)n1` showed a cytotoxicity at 10 µM of -2.93%.
`COc1ccc(C#N)cc1CSCCN1CCOCC1` showed a cytotoxicity at 10 µM of 6.14%.
`CCN(C(=O)C1CC1)C(c1cccnc1)c1ccc2c(c1)CCO2` (stereo unspecified) gave a cytotoxicity at 10 µM of 1.46%.
In the case of `Cc1csc(CCNC(=O)Nc2cc(C(F)(F)F)c[nH]c2=O)n1`, the cytotoxicity at 10 µM is reported as 8.13%.
For `Cc1n[nH]c(C)c1C1CCCN1C(=O)NCC(=O)Nc1ccccc1` (stereo unspecified), the cytotoxicity at 10 µM was 4.23%.
Work on `Cc1cc(C)cc(C2(C(=O)NCC(C)CN3CCCC3=O)CC2)c1` (stereo unspecified) yielded a cytotoxicity at 10 µM of 1.42%.
In the case of `N#Cc1c(N2CCN(CC3CCOC3)CC2)nc2ccccn12` (stereo unspecified), the cytotoxicity at 10 µM is reported as 1.37%.
`Cc1cccc(OCCSCCn2nc3ccccn3c2=O)c1` gave a cytotoxicity at 10 µM of 6.47%.
Work on `COc1c(CNC(C)C(=O)NC2CCCC2)c(C)nn1C` (stereo unspecified) yielded a cytotoxicity at 10 µM of -8.45%.
`CC(=O)N1CCCN(C(=O)NC(C)c2csc3ccccc23)CC1` (stereo unspecified) showed a cytotoxicity at 10 µM of -4.6%.
`Cc1ccc2cccc(S(=O)(=O)N(C)C3CCCN(C)C3)c2n1` (stereo unspecified) showed a cytotoxicity at 10 µM of 1.5%.
`CC(NCc1cccc(S(=O)(=O)N(C)C)c1)c1cccnc1` (stereo unspecified) showed a cytotoxicity at 10 µM of 1.56%.
Work on `COCc1cncc2c1CCN(C(=O)c1ccoc1C)C2` yielded a cytotoxicity at 10 µM of -81.1%.
Work on `CNC(=O)[C@@]12CCO[C@@H]1CCN(S(=O)(=O)c1ccc(C)cc1)C2` yielded a cytotoxicity at 10 µM of -69.9%.
With `CN(C)c1ncc2c(n1)N(C)CCN(CC1CC1)C2=O` the cytotoxicity at 10 µM was -1.36%.
In the case of `CC[C@H](C)[C@H](N)C(=O)Nc1nc(-c2cnc(N(C)C)nc2)cs1`, the cytotoxicity at 10 µM is reported as -9.44%.
`Cc1ncc(-c2ccnc(N3CCN(C)CC3)n2)c(-c2cccnc2)n1` gave a cytotoxicity at 10 µM of 4.36%.
With `O=C(CN1CCc2onc(-c3ccccc3F)c2C1)NC1CC1` the cytotoxicity at 10 µM was 14.6%.
In the case of `Cc1nc(CC(=O)N2CCN(CCOc3ccccc3)CC2)cs1`, the cytotoxicity at 10 µM is reported as -15.2%.
For `Cc1ccnn1CC(=O)N(C)Cc1ccc(-n2cccn2)cc1`, the cytotoxicity at 10 µM was 0.0616%.
Molecule `Cc1ccccc1OCC1CCCN(C(=O)CNC(=O)N(C)C)C1` (stereo unspecified) has a cytotoxicity at 10 µM of -4.46%.
Molecule `O=C(c1cccnc1O)N1CCC2(CCCO2)CC1` has a cytotoxicity at 10 µM of 7.28%.
In the case of `CC(c1ccccn1)N(C)Cc1cc2cc3c(cc2[nH]c1=O)OCO3` (stereo unspecified), the cytotoxicity at 10 µM is reported as 11.7%.
For `COc1ccccc1CCN1CCCC(CN(C)Cc2ccc(C)o2)C1` (stereo unspecified), the cytotoxicity at 10 µM was -0.813%.
For `O=C(N[C@@H]1CCN(Cc2cc3ccccc3s2)C[C@H]1O)c1cccnc1`, the cytotoxicity at 10 µM was -7.57%.
Work on `COc1nc2ccccc2cc1CN1CCCC(CNC(C)=O)C1` (stereo unspecified) yielded a cytotoxicity at 10 µM of 1.9%.
`Cn1ccc(C(=O)N2CCCN(CCCc3ccccc3)CC2)cc1=O` showed a cytotoxicity at 10 µM of -0.942%.
`O=c1[nH]c(NCc2cccc(-c3ccccc3)c2)nc2c1CCNC2` gave a cytotoxicity at 10 µM of 3.3%.
`Cc1nonc1CN1CC[C@@](O)(C2CCC2)[C@H](C)C1` gave a cytotoxicity at 10 µM of 17.5%.
Work on `CCc1nc(NC2CCN(CC(=O)NC3CC3)CC2)c2cnn(C)c2n1` yielded a cytotoxicity at 10 µM of 4.99%.
Work on `CCCNC(=O)CCC(=O)N1CCC(c2noc3cc(F)ccc23)CC1` yielded a cytotoxicity at 10 µM of 2.45%.
Molecule `CC(C)Oc1cc(N2CCC(N3CCC(O)CC3)CC2)nc(N)n1` has a cytotoxicity at 10 µM of -12.2%.
In the case of `O=C(NC1CC(=O)N(Cc2cccc(F)c2)C1)c1ccncc1` (stereo unspecified), the cytotoxicity at 10 µM is reported as -7.41%.
Molecule `Fc1ccc2[nH]c(C3CCCN3CCc3ccccn3)nc2c1` (stereo unspecified) has a cytotoxicity at 10 µM of -9.7%.
`CN(C)CC(=O)N1CCCC2(CCC(=O)N(CCc3c[nH]cn3)C2)C1` (stereo unspecified) showed a cytotoxicity at 10 µM of -8.77%.
`COc1cc(CNc2cnn(CC(F)F)c2)ccc1O` showed a cytotoxicity at 10 µM of 0.553%.
For `COc1c(C)cnc(CN(C)C(=O)c2cccnc2N(C)C)c1C`, the cytotoxicity at 10 µM was -12.3%.
`O=C(CCNC(=O)c1ccoc1)Nc1ccccc1F` showed a cytotoxicity at 10 µM of -8.38%.
In the case of `COc1c(C)cnc(CN(C)C(=O)c2ccccn2)c1C`, the cytotoxicity at 10 µM is reported as 0.22%.
With `CN(Cc1ccc2c(c1)OCCO2)C(=O)Cn1cccnc1=O` the cytotoxicity at 10 µM was 3.01%.
`Cn1cc(C(=O)N2CCCC(n3cccn3)C2)c2ccccc21` (stereo unspecified) gave a cytotoxicity at 10 µM of 5.2%.
In the case of `Cc1cnn(C2CCCN(C(=O)Cc3cn4ccccc4n3)C2)c1` (stereo unspecified), the cytotoxicity at 10 µM is reported as -3.15%.
`CCc1nc(CN2CCCC(NCc3ncc(C(C)(C)C)o3)C2)no1` (stereo unspecified) gave a cytotoxicity at 10 µM of 1.97%.
With `Cc1ccc(C)c(CSc2nnc(C(N)C(C)C)o2)c1` (stereo unspecified) the cytotoxicity at 10 µM was 9.24%.
In the case of `Cn1cc(CN2CCC(c3cc(COc4cccc(Cl)c4)[nH]n3)C2)cn1` (stereo unspecified), the cytotoxicity at 10 µM is reported as -2.93%.
In the case of `CN1CC(=O)N(c2ccsc2)CC12CCN(C(=O)CC1CCCC1)C2` (stereo unspecified), the cytotoxicity at 10 µM is reported as -77.3%.
Molecule `O=C(c1ccc[nH]1)N1CCc2onc(COc3cccnc3)c2C1` has a cytotoxicity at 10 µM of -62.6%.
Work on `CCOC(=O)[C@H]1CNC[C@H]1C(=O)OCC` yielded a cytotoxicity at 10 µM of 9.24%.
For `Cc1ccccc1CN1CCC2(COCc3cnc(N(C)C)nc32)C1` (stereo unspecified), the cytotoxicity at 10 µM was -8.22%.
In the case of `Cc1ccc(CNC(=O)c2ccc(S(=O)(=O)N3C[C@H]4C[C@@H]3CN4)cc2)o1`, the cytotoxicity at 10 µM is reported as -7.2%.
`O=C(c1ccccn1)N1C[C@H]2CC[C@@H](C1)N(C(=O)CCc1cccs1)C2` gave a cytotoxicity at 10 µM of -9%.
